Results reported in ChEMBL document CHEMBL1153728, “Quercetin reduces inflammatory pain: inhibition of oxidative stress and cytokine production” (2009).
Active and inactive are the calls of the source.

Tests used:
[1] = tested on: Mus musculus; experiment: Muscle relaxant activity in Swiss mouse assessed as motor response at 100 mg/kg, ip after 3 hrs 30 mins by rotarod test; assay type: functional, organism-based; design: dose 100 mg/kg
[2] = tested on: Mus musculus; experiment: Antinociceptive activity in Swiss mouse assessed as inhibition of carrageenan-induced mechanical hypernociception at 100 mg/kg, ip dosed 30 mins before carrageenan challenge measured after 1 to 5 hrs by electronic pressure-meter test; assay type: functional, organism-based; design: dose 100 mg/kg
In short: (§1)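 Male Swiss mice given 100 mg/kg ip at 12, 6, 3 h or 30 min before intraplantar carrageenin (100 µg/paw). Mechanical withdrawal threshold by electronic pressure-meter (mean of three readings) at 1, 3 and 5 h after stimulus, expressed as change from baseline.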

[3] = tested on: Mus musculus; experiment: Antinociceptive activity in Swiss mouse assessed as inhibition of CXCL1-induced mechanical hypernociception at 100 mg/kg, ip dosed 30 mins before CXCL1 challenge measured after 3 hrs by electronic pressure-meter test; assay type: functional; settings: route intraperitoneal
[4] = tested on: Mus musculus; experiment: Analgesic activity in Swiss mouse assessed as reaction time taken to jump or lick paw at 8 mg/kg, ip after 30 mins of administration by hot plate test; assay type: functional, organism-based; design: dose 8 mg/kg
In short: (§2)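 Male Swiss mice (25-30 g) placed in glass cylinder on hot plate at 55 °C. Two control latencies taken at least 10 min apart; latency rechecked 30 and 60 min after ip dosing. Endpoint is jumping or paw licking, 30 s cutoff.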

[5] = tested on: Mus musculus; experiment: Inhibition of carrageenan-induced neutrophil recruitment in Swiss mouse subcutaneous plantar tissue assessed as myeloperoxidase activity at 100 mg/kg, ip dosed 30 mins before carrageenan challenge measured after 3 hrs by spectrophotometry; assay type: functional, organism-based; design: dose 100 mg/kg
In short: (§3)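 Mice given ip 100 mg/kg 30 min before intraplantar carrageenin (100 µg/paw), TNFα (300 pg/paw) or CXCL1 (20 ng/paw). Plantar tissue taken 3 h later into 50 mM K2HPO4 pH 6.0 with 0.5% HTAB, homogenized, centrifuged. Supernatant read with o-dianisidine/H2O2 at 450 nm, compared to neutrophil standard curve.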

[6] = tested on: Mus musculus; experiment: Antinociceptive activity in Swiss mouse assessed as inhibition of carrageenan-induced mechanical hypernociception at 300 mg/kg, po dosed 30 mins before carrageenan challenge measured after 3 hrs by electronic pressure-meter test; assay type: functional
In short: (§4)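 Male Swiss mice dosed ip (3-100 mg/kg) or po (30-300 mg/kg) in 20% Tween 80/saline 30 min before intraplantar carrageenin (100 µg/paw). Pressure-meter withdrawal threshold (average of three readings) before and 3 h after; Δ threshold in g; n = 5; one-way ANOVA with Tukey test.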

[7] = tested on: Mus musculus; experiment: Analgesic activity in Swiss mouse assessed as reaction time taken to jump or lick paw at 8 mg/kg, ip after 60 mins of administration by hot plate test; assay type: functional, organism-based; design: dose 8 mg/kg; in short: as §2
[8] = tested on: Mus musculus; experiment: Antinociceptive activity in Swiss mouse assessed as inhibition of carrageenan-induced mechanical hypernociception at 3 to 100 mg/kg, ip administered 30 mins before carrageenan challenge measured after 3 hrs by electronic pressure-meter test; assay type: functional; settings: dose mg/kg 3-100; route intraperitoneal; in short: as §4
[9] = tested on: Mus musculus; experiment: Antinociceptive activity in ip dosed Swiss mouse assessed as inhibition of acetic acid-induced writhing response administered 30 mins before acetic acid challenge measured for 20 mins; assay type: functional, organism-based
In short: (§5)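 Male Swiss mice pretreated ip (3-100 mg/kg) 30 min before ip acetic acid 0.6% v/v (10 mL/kg) or phenyl-p-benzoquinone 1890 µg/kg in 2% DMSO/saline. Cumulative writhing score counted over 20 min; n = 7.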

[10] = tested on: Mus musculus; experiment: Antioxidant activity in ip dosed Swiss mouse assessed as inhibition of carrageenan-induced reduction in GSH level dosed 30 mins before carrageenan challenge measured after 3 hrs by fluorescence spectrophotometry; assay type: functional, organism-based
In short: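 Swiss mice dosed ip 10-100 mg/kg 30 min before intraplantar carrageenin (100 µg/paw) or saline. Plantar skin from five mice pooled 3 h later, homogenized in 100 mM NaH2PO4 pH 8.0/5 mM EGTA, TCA-precipitated. Supernatant reacted with OPT 15 min, fluorescence ex 350/em 420 nm against 0-40 µM GSH standard, in triplicate.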

[11] = tested on: Mus musculus; experiment: Antinociceptive activity against formalin-induced pain in Swiss mouse assessed as inhibition of hind paw flinching response during second phase of response at 100 mg/kg, ip dosed 30 mins before formalin challenge measured for 0 to 30 mins; assay type: functional, organism-based; design: dose 100 mg/kg
In short: (§6)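 Male Swiss mice dosed ip (100 mg/kg, vehicle 20% Tween 80 in saline) 30 min before intraplantar formalin 0.1% (25 µL). Paw flinches and licking time counted 0-30 min in 5-min intervals, separating first and second phases; n = 6.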

[12] = tested on: Mus musculus; experiment: Analgesic activity in Swiss mouse assessed as reaction time taken to jump or lick paw at 100 mg/kg, ip after 30 mins of administration by hot plate test; assay type: functional, organism-based; design: dose 100 mg/kg; in short: as §2
[13] = tested on: Mus musculus; experiment: Antinociceptive activity in ip dosed Swiss mouse assessed as inhibition of phenyl-p-benzoquinone-induced writhing response administered 30 mins before phenyl-p-benzoquinone challenge measured for 20 mins; assay type: functional, organism-based; in short: as §5
[14] = tested on: Mus musculus; experiment: Inhibition of TNF-alpha-induced neutrophil recruitment in Swiss mouse subcutaneous plantar tissue assessed as myeloperoxidase activity at 100 mg/kg, ip dosed 30 mins before TNFalpha challenge measured after 3 hrs by spectrophotometry; assay type: functional, organism-based; design: dose 100 mg/kg; in short: as §3
[15] = tested on: Mus musculus; experiment: Antinociceptive activity in Swiss mouse assessed as inhibition of dopamine-induced mechanical hypernociception at 100 mg/kg, ip dosed 30 mins before dopamine challenge measured after 3 hrs by electronic pressure-meter test; assay type: functional, organism-based; design: dose 100 mg/kg
[16] = tested on: Mus musculus; experiment: Antinociceptive activity against formalin-induced pain in Swiss mouse assessed as inhibition of paw licking response during second phase at 100 mg/kg, ip dosed 30 mins before formalin challenge measured for 0 to 30 mins; assay type: functional, organism-based; design: dose 100 mg/kg; in short: as §6
[17] = tested on: Mus musculus; experiment: Antinociceptive activity in ip dosed Swiss mouse assessed as inhibition of carrageenan-induced mechanical hypernociception administered 30 mins before carrageenan challenge measured after 3 hrs by electronic pressure-meter test; assay type: functional, organism-based; in short: as §4
[18] = tested on: Mus musculus; experiment: Antinociceptive activity in Swiss mouse assessed as inhibition of PGE2-induced mechanical hypernociception at 100 mg/kg, ip dosed 30 mins before PGE2 challenge measured after 3 hrs by electronic pressure-meter test; assay type: functional, organism-based; design: dose 100 mg/kg
[19] = tested on: Mus musculus; experiment: Antinociceptive activity in Swiss mouse assessed as inhibition of carrageenan-induced mechanical hypernociception at 100 mg/kg, ip dosed 3 hrs before carrageenan challenge measured after 3 hrs by electronic pressure-meter test; assay type: functional, organism-based; design: dose 100 mg/kg; in short: as §1
[20] = tested on: Mus musculus; experiment: Antinociceptive activity in Swiss mouse assessed as inhibition of TNF-alpha-induced mechanical hypernociception at 100 mg/kg, ip dosed 30 mins before TNFalpha challenge measured after 3 hrs by electronic pressure-meter test; assay type: functional; settings: route intraperitoneal
[21] = tested on: Mus musculus; experiment: Antiinflammatory activity in Swiss mouse assessed as inhibition of carrageenan-induced paw edema at 100 mg/kg, ip dosed 30 mins before carrageenan challenge measured after 0.5 to 3 hrs; assay type: functional, organism-based; design: dose 100 mg/kg
In short: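 Male Swiss mice; ip pretreatment 30 min before intraplantar carrageenin (100 µg/paw). Paw measured with calliper before and at 30, 60, 120, 180 min after stimulus; edema = VT minus Vo per mouse.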

[22] = tested on: Mus musculus; experiment: Inhibition of carrageenan-induced IL1-beta production in Swiss mouse subcutaneous plantar tissue at 100 mg/kg, ip dosed 30 mins before carrageenan challenge measured after 3 hrs by ELISA; assay type: functional; settings: sc
In short: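 Mice dosed ip 100 mg/kg 30 min before intraplantar carrageenin (100 µg/paw). Paw skin removed 3 h later under terminal anesthesia, homogenized in protease-inhibitor buffer. IL-1β measured by ELISA as pg/paw, with saline-injected controls; n = 5.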

[23] = tested on: Mus musculus; experiment: Analgesic activity in Swiss mouse assessed as reaction time taken to jump or lick paw at 100 mg/kg, ip after 60 mins of administration by hot plate test; assay type: functional, organism-based; design: dose 100 mg/kg; in short: as §2
[24] = tested on: Mus musculus; experiment: Inhibition of CXCL1-induced neutrophil recruitment in Swiss mouse subcutaneous plantar tissue assessed as myeloperoxidase activity at 100 mg/kg, ip dosed 30 mins before CXCL1 challenge measured after 3 hrs by spectrophotometry; assay type: functional, organism-based; design: dose 100 mg/kg; in short: as §3

O=c1c(O)c(-c2ccc(O)c(O)c2)oc2cc(O)cc(O)c12 [QUERCETIN]
Activity [1]: inactive | inhibition [2]: Active | inhibition in vivo at 100 mg/kg [3]: 43% | Activity [4]: Active | Activity [5]: inactive | inhibition in vivo at 300 mg/kg [6]: 55% | Activity [7]: Active | inhibition (INH) [8]: 59% | inhibition [9]: Dose-dependent effect | inhibition [10]: Dose-dependent effect | Activity [11]: Active | Activity [12]: inactive | inhibition [13]: Dose-dependent effect | Activity [14]: inactive | Activity [15]: inactive | Activity [16]: Active | inhibition [17]: Dose-dependent effect | Activity [18]: inactive | inhibition [19]: Active | inhibition in vivo at 100 mg/kg [20]: 51% | inhibition [21]: Active | inhibition in vivo at 100 mg/kg [22]: 36% | Activity [23]: inactive | Activity [24]: inactive
